The source of these data is ChEMBL document CHEMBL5661970 (Cancer Res, 2006).

The target of data set [1] is Tyrosine-protein kinase JAK2 (Homo sapiens, UniProt O60674). The data set can be described thus: Inhibition of Jak2 (unknown origin) in presence of ATP.
A short description of data set [2]: Inhibition of IGF-1R phosphorylation in serum starved human HT-29 cells incubated for 1 hr by immunoblotting analysis. It counts as cell-based. The gist of the method: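 Cells starved overnight in basic medium with 0.5% FBS, incubated 1 h with compound or 0.1% DMSO, then stimulated 5 min at 37°C with human recombinant cognate ligand. Receptor immunoprecipitated from lysate and immunoblotted for phosphotyrosine; IC50 by nonlinear regression of percent inhibition, n = 4.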

Data set [3] has as its target Mitogen-activated protein kinase 3 (Homo sapiens, UniProt P27361). The data set is described as follows: Inhibition of ERK1 phosphorylation in VEGF-stimulated serum-starved human HUVEC cells by immunoblotting analysis. It counts as cell-based. In short, it runs like this: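 HUVECs serum-starved, treated with inhibitor (DMSO stock diluted in medium), then stimulated with VEGF. Lysates run on SDS-PAGE and immunoblotted with anti-phospho-p44/42 MAPK antibody. Four independent experiments.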

The test system of the next data set is HUVEC. The data set is described as follows: Inhibition of cell migration in VEGF-induced serum-starved human HUVEC cells at >= 10 nmol/L incubated for 22 hrs by calcein AM staining based fluorescence plate reader analysis. It counts as functional. The gist of the method: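 HUVECs starved 5 h in EBM-2 with 0.1% BSA, placed in upper chamber of microchamber plate; lower chamber held 10 ng/mL VEGF, 0.1% FBS, 0.1% BSA. Compound in both chambers. After 22 h, migrated cells stained with 4 μg/mL calcein AM, read at 485/530 nm; 100%/0% set with/without VEGF in 0.1% DMSO; n = 10.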

Data set [4] relates to LoVo. The data set is described as follows: Antitumor activity against human LoVo cells xenografted in gamma-irradiation induced RH-rnu/rnu athymic rat assessed as tumor growth inhibition at 0.2 mg/kg, po administered once daily for 2 weeks and measured on day 14 relative to control. It counts as functional. As to conditions: light or radiation study, 336 h, read-out: TGI. In short, it runs like this: (§1)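 Rats were γ-irradiated with 7 Gy whole body, and 24 h later received s.c. tumor cells. Fragments (20-30 mg) from ~1,500 mm3 tumors were then implanted s.c. into irradiated athymic rats. Oral dosing at 0.2 or 1 mg/kg or vehicle ran once daily for 2 weeks from day 0. Tumors were measured with calipers twice weekly (length×width²×0.5). TGI% was taken versus vehicle on day 14 (BxPC-3: day 13), with an unpaired t test on RTV.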

Data set [5] concerns LoVo. The data set can be described thus: Antitumor activity against human LoVo cells xenografted in gamma-irradiation induced RH-rnu/rnu athymic rat assessed as tumor growth inhibition at 1.0 mg/kg, po administered once daily for 2 weeks and measured on day 14 relative to control. It counts as functional. As to conditions: light or radiation study, 336 h, read-out: TGI. In short, it runs like this: as §1

In a further data set the test system is SK-HEP1. The data set is described as follows: Antitumor activity against human SK-HEP1 cells xenografted in gamma-irradiation induced RH-rnu/rnu athymic rat assessed as tumor growth inhibition at 1.0 mg/kg, po administered once daily for 2 weeks and measured on day 14 relative to control. It counts as functional. Conditions: SK-HEP1, light or radiation study, 336 h, read-out: TGI.

In data set [6] the test system is Calu-6. The data set is described as follows: Antitumor activity against human Calu-6 cells xenografted in gamma-irradiation induced RH-rnu/rnu athymic rat assessed as tumor growth inhibition at 0.2 mg/kg, po administered once daily for 2 weeks and measured on day 14 relative to control. The class given is functional. Conditions: Calu-6, light or radiation study, 336 h, read-out: TGI. The gist of the method: as §1

In data set [7] the test system is NCI-H460. The data set can be described thus: Antitumor activity against human NCI-H460 cells xenografted in gamma-irradiation induced RH-rnu/rnu athymic rat assessed as tumor growth inhibition at 0.2 mg/kg, po administered once daily for 2 weeks and measured on day 14 relative to control. Conditions: NCI-H460, light or radiation study, 336 h, read-out: TGI. It counts as functional. In short, it runs like this: as §1

The test system of data set [8] is NCI-H460. The data set is described as follows: Antitumor activity against human NCI-H460 cells xenografted in gamma-irradiation induced RH-rnu/rnu athymic rat assessed as tumor growth inhibition at 1.0 mg/kg, po administered once daily for 2 weeks and measured on day 14 relative to control. It counts as functional. As to conditions: NCI-H460, light or radiation study, 336 h, read-out: TGI. The gist of the method: as §1

The next data set relates to SK-OV-3. The data set is described as follows: Antitumor activity against human SK-OV-3 cells xenografted in gamma-irradiation induced RH-rnu/rnu athymic rat assessed as tumor growth inhibition at 1.0 mg/kg, po administered once daily for 2 weeks and measured on day 14 relative to control. As to conditions: SK-OV-3, light or radiation study, 336 h, read-out: TGI. The class given is functional.

The subject of the next data set is MDA-MB-231. The data set can be described thus: Antitumor activity against human MDA-MB-231 cells xenografted in gamma-irradiation induced RH-rnu/rnu athymic rat assessed as relative tumor volume at 1 mg/kg, po administered once daily for 2 weeks and measured on day 7. The class given is functional. The gist of the method: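 Tumor fragments were grown in γ-irradiated (7 Gy) athymic rats, followed by once-daily oral dosing at 1 mg/kg for 2 weeks. Tumor volume was measured with calipers as length×width²×0.5. Relative tumor volume was calculated as volume on day x divided by volume on day 0.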

Data set [9] can be described thus: Apparent oral clearance in F344/N JcL-rnu athymic rat at 0.2 mg/kg, po measured upto 72 hrs by HPLC-MS/MS analysis. The class given is ADME, organism-based. Conditions: in vivo. In short, it runs like this:
(§2)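 Female F344/N JcL-rnu rats, four per group, single p.o. dose suspended in 0.5% methyl cellulose. Tail-vein blood sampled at set times to 72 h. Serum spiked with internal standard, deproteinated with acetonitrile, analysed by HPLC-MS/MS. Parameters derived by noncompartmental analysis.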

Data set [10] can be described thus: Apparent oral clearance in F344/N JcL-rnu athymic rat at 1 mg/kg, po measured upto 72 hrs by HPLC-MS/MS analysis. The class given is ADME, organism-based. Conditions: in vivo. The gist of the method: as §2
A short description of data set [11]: Apparent oral volume of distribution in F344/N JcL-rnu athymic rat at 0.2 mg/kg, po measured upto 72 hrs by HPLC-MS/MS analysis. Conditions: in vivo. It counts as ADME, organism-based. In short, it runs like this:
as §2

A short description of data set [12]: Apparent oral volume of distribution in F344/N JcL-rnu athymic rat at 1 mg/kg, po measured upto 72 hrs by HPLC-MS/MS analysis. The class given is ADME, organism-based. As to conditions: in vivo. The gist of the method: as §2
Data set [13] is described as follows: Apparent oral volume of distribution in F344/N JcL-rnu athymic rat at 5 mg/kg, po measured upto 72 hrs by HPLC-MS/MS analysis. It counts as ADME, organism-based. As to conditions: in vivo. In short, it runs like this: as §2
The nature of data set [14]: Cmax in F344/N JcL-rnu athymic rat at 0.04 mg/kg, po measured upto 72 hrs by HPLC-MS/MS analysis. It counts as ADME, organism-based. Conditions: in vivo. The gist of the method:
as §2

Data set [15] in a line: Tmax in F344/N JcL-rnu athymic rat at 0.04 mg/kg, po measured upto 72 hrs by HPLC-MS/MS analysis. Conditions: in vivo. The class given is ADME, organism-based. The gist of the method:
as §2

The nature of data set [16]: Maximum concentration at steady state in F344/N JcL-rnu athymic rat at 0.2 mg/kg/day, po measured upto 72 hrs by HPLC-MS/MS analysis. The class given is ADME, organism-based. As to conditions: in vivo. The gist of the method: (§3)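 Steady-state serum levels for repeated oral 0.2 mg/kg daily dosing were simulated from single-dose serum data (female F344/N JcL-rnu rats, four per group, tail-vein sampling to 72 h, HPLC-MS/MS, noncompartmental analysis), not measured directly.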

The nature of data set [17]: Average concentration at steady state in F344/N JcL-rnu athymic rat at 0.2 mg/kg/day, po measured upto 72 hrs by HPLC-MS/MS analysis. It counts as ADME, organism-based. As to conditions: in vivo. In short, it runs like this: as §3
The subject of the next data set is A549. The data set can be described thus: Antitumor activity against human A549 cells xenografted in F344/N Jcl-rnu athymic rat assessed as increase in percentage of necrotic areas in tumor by H and E staining based assay.
Data set [18] deals with Calu-6. The data set is described as follows: Antitumor activity against human Calu-6 cells xenografted in RH-rnu/rnu athymic rat assessed as tumor growth inhibition at 1.0 mg/kg, po administered once daily for 2 to 21 days by DCE-MRI analysis. As to conditions: time 2-21 day.

The structures appear in SMILES notation. Active and inactive are the calls of the source. The calls are words filed in the database; no cut-off is given here.

Sequence of Mitogen-activated protein kinase 3 (P27361 whole entry): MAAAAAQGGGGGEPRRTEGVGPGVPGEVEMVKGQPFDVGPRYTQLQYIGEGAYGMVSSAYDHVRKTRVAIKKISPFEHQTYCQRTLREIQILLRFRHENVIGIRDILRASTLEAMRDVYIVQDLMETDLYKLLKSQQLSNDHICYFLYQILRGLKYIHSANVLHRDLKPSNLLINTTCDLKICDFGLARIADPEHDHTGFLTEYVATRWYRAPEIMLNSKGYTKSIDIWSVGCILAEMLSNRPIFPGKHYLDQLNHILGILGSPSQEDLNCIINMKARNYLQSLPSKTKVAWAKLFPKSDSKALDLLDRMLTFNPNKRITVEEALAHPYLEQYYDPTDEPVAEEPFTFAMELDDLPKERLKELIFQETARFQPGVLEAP
Sequence of Tyrosine-protein kinase JAK2 (O60674 whole entry): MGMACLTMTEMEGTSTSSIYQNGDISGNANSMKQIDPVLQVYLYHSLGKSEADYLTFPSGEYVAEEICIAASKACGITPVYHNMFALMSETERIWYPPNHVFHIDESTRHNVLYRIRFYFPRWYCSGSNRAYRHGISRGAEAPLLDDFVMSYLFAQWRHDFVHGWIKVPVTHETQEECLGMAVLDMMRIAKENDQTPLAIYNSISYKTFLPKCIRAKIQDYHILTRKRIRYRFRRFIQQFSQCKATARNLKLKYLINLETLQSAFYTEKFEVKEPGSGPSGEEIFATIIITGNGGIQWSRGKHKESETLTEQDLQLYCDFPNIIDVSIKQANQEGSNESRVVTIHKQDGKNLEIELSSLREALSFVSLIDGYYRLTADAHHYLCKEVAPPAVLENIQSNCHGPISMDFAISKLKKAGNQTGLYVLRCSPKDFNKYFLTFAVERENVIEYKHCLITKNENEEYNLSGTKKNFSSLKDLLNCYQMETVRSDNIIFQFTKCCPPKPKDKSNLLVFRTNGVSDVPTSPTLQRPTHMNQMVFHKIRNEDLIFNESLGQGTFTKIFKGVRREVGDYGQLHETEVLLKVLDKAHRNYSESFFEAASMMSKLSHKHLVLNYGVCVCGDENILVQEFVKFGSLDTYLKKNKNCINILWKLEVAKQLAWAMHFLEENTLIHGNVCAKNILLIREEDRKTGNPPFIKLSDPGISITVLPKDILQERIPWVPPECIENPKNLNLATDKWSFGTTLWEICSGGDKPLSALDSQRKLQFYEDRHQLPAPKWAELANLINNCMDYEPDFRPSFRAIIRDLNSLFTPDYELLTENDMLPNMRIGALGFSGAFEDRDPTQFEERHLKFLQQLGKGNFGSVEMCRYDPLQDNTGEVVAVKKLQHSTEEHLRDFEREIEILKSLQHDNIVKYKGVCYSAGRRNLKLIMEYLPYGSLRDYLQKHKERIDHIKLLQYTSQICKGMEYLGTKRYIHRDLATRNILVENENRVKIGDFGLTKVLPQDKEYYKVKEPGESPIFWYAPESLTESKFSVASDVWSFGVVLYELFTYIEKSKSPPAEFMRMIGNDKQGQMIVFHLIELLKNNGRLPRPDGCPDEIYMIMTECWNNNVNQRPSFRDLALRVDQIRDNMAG

Consider `COc1cc2nccc(Oc3ccc(NC(=O)Nc4cc(C)on4)c(Cl)c3)c2cc1OC` [TIVOZANIB], for which the figures for the IC50 in data set [1], in [2] and in [3] were over 1000 nM, “Not Determined(Insoluble)” and 0.13 nM, respectively. In the data set with HUVEC, the inhibition entry is “Active”. For the same compound, the inhibition in vivo at 0.2 mg/kg was determined as 60.3% with LoVo [4], 44.1% with Calu-6 [6] and 68.8% in the data set with NCI-H460 [7]. In addition, the inhibition in vivo at 1 mg/kg with LoVo [5] was over 100%; with SK-HEP1 it was 89.9%; with NCI-H460 [8], 85.9%; with SK-OV-3, 99.2%. In the data set with MDA-MB-231, the Activity was 0.89. Further, the apparent clearance (CL/F) in [9] is 2.07 mL/min/kg; in data set [10], 2.2 mL/min/kg. Moreover, the Vd/F in data set [11] is 1.4 L/kg; in [12], 1.54 L/kg; in [13] it was 1.29 L/kg. For the same compound, the maximum concentration (Cmax) came out at 21.6 ng/mL in data set [14] and 124 ng/mL in [16]. Also, in data set [15], the Tmax stood at 3.63 h. The “Cave,ss” value in data set [17] is 69.5 ng/mL. For the same compound, the result in the data set with A549 and with Calu-6 [18] was Active.
